ChEMBL document CHEMBL1781932 (J Med Chem, 2011)
Values after ≈ are worked out from the molar mass of the structure shown.

Assays:
Acinetobacter baumannii = assay: Antimicrobial activity against tetracycline-susceptible Acinetobacter baumannii isolate 110 by CLSI dilution method; format: functional
Procedure, shortened: (§1)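 Broth microdilution per CLSI in fresh cation-adjusted Mueller Hinton broth, kept at 4 °C before testing, with defibrinated horse blood added as appropriate. Strains were from ATCC. MIC in µg/mL. Runs were accepted when comparator antibiotics against ATCC quality-control strains fell within recommended ranges.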

Streptococcus pneumoniae [1] = assay: Antimicrobial activity against tetracycline-resistant Streptococcus pneumoniae isolate 160 harboring tetM gene by CLSI dilution method; format: functional
Enterococcus faecalis [2] = assay: Antimicrobial activity against tetracycline-resistant Enterococcus faecalis isolate 159 harboring […] gene by CLSI dilution method; format: functional
Klebsiella pneumoniae [3] = assay: Antimicrobial activity against tetracycline-resistant Klebsiella pneumoniae isolate 153 harboring tetA gene by CLSI dilution method; format: functional
[4] = Apparent volume of distribution in Sprague-Dawley rat at 1 mg/kg, iv administered as single dose measured after 24 to 48 hrs; details: in vivo
Streptococcus pneumoniae [5] = assay: Antimicrobial activity against tetracycline-susceptible Streptococcus pneumoniae isolate 106 by CLSI dilution method; format: functional; procedure, shortened: as §1
[6] = Cmax in Sprague-Dawley rat at 1 mg/kg, iv administered as single dose measured after 24 to 48 hrs; format: ADME, organism-based; design: dose 1 mg/kg, route intravenous; details: in vivo
Procedure, shortened: (§2)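 Sprague-Dawley rats (n = 3) were fasted overnight (minimum 12 h) and given a single dose, iv 1 mg/kg or oral 10 mg/kg, in sterile water. Samples were taken over 24–48 h. PK parameters came from noncompartmental analysis.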

Escherichia coli [7] = assay: Antimicrobial activity against tetracycline-resistant Escherichia coli isolate 155 harboring tetA gene by CLSI dilution method; format: functional
Pseudomonas aeruginosa = assay: Antimicrobial activity against tetracycline-susceptible Pseudomonas aeruginosa isolate 111 by CLSI dilution method; format: functional; procedure, shortened: as §1
Staphylococcus aureus [8] = assay: Antimicrobial activity against tetracycline-susceptible Staphylococcus aureus isolate 101 by CLSI dilution method; format: functional
Staphylococcus aureus [9] = assay: Antimicrobial activity against methicillin-, tetracycline-resistant Staphylococcus aureus isolate 161 harboring tetM gene by CLSI dilution method; format: functional
Staphylococcus aureus [10] = assay: Antimicrobial activity against tetracycline-susceptible Staphylococcus aureus Smith isolate 100 infected in po dosed mouse systemic infection model assessed as survival of mouse administered 60 mins post infection measured after 48 hrs; format: functional; details: Smith isolate 100, po, read-out: PD50
Procedure, shortened: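 Mouse septicemia model with S. aureus ATCC 13709 in 5% mucin, inoculated intraperitoneally at 2.1×10^6 cfu/mouse. Oral gavage dosing began 60 min post-infection at 0.3–30 mg/kg in sterile water, 6 mice/dose group, with untreated infection controls. Survival was assessed over 48 h. PD50 was obtained by Probit analysis with 95% CI.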

Staphylococcus aureus [11] = assay: Antimicrobial activity against tetracycline-resistant Staphylococcus aureus isolate 158 harboring tetK gene by CLSI dilution method; format: functional
[12] = Elimination half life in Sprague-Dawley rat at 1 mg/kg, iv administered as single dose; format: ADME, organism-based; design: dose 1 mg/kg, route intravenous; details: in vivo, read-out: beta t1/2 (converted); procedure, shortened: as §2
[13] = Clearance in Sprague-Dawley rat at 1 mg/kg, iv administered as single dose measured after 24 to 48 hrs; format: ADME, organism-based; design: dose 1 mg/kg, route intravenous; details: in vivo; procedure, shortened: as §2
Klebsiella pneumoniae [14] = assay: Antimicrobial activity against tetracycline-susceptible Klebsiella pneumoniae isolate 109 by CLSI dilution method; format: functional; procedure, shortened: as §1
Rattus norvegicus = assay: Oral bioavailability in Sprague-Dawley rat at 10 mg/kg administered as single dose; format: ADME, organism-based; details: in vivo; procedure, shortened: as §2
Staphylococcus aureus [15] = assay: Antimicrobial activity against tetracycline-susceptible Staphylococcus aureus Smith isolate 100 infected in iv dosed mouse systemic infection model assessed as survival of mouse administered 60 mins post infection measured up to 48 hrs; format: functional; details: Smith isolate 100, iv, read-out: PD50
Procedure, shortened: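 Mouse septicemia model with S. aureus ATCC 13709 mixed with 5% mucin, given intraperitoneally at 2.1×10^6 cfu/mouse. Compound was dosed intravenously 60 min after infection at 0.3–30 mg/kg in sterile water, 6 mice/dose group, with untreated infection controls. Survival was followed over 48 h. PD50 was derived by Probit analysis with 95% CI.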

[16] = AUC (0 to infinity) in Sprague-Dawley rat at 1 mg/kg, iv administered as single dose measured after 24 to 48 hrs; format: ADME, organism-based; design: time infinity, dose 1 mg/kg, route intravenous; details: plasma; procedure, shortened: as §2
Escherichia coli [17] = assay: Antimicrobial activity against tetracycline-susceptible Escherichia coli isolate 107 by CLSI dilution method; format: functional; procedure, shortened: as §1
Enterococcus faecalis [18] = assay: Antimicrobial activity against tetracycline-susceptible Enterococcus faecalis isolate 103 by CLSI dilution method; format: functional; procedure, shortened: as §1
Enterobacter cloacae = assay: Antimicrobial activity against tetracycline-susceptible Enterobacter cloacae isolate 108 by CLSI dilution method; format: functional; procedure, shortened: as §1
Staphylococcus aureus [19] = assay: Antimicrobial activity against tetracycline-susceptible Staphylococcus aureus Smith isolate 100 by CLSI dilution method; format: functional

SMILES | MIC (Acinetobacter baumannii) [µg/mL] | MIC (Streptococcus pneumoniae [1]) [µg/mL] | MIC (Enterococcus faecalis [2]) [µg/mL] | MIC (Klebsiella pneumoniae [3]) [µg/mL] | Vd [4] [L/kg] | MIC (Streptococcus pneumoniae [5]) [µg/mL] | Cmax [6] [ng/mL] | MIC (Escherichia coli [7]) [µg/mL] | MIC (Pseudomonas aeruginosa) [µg/mL] | MIC (Staphylococcus aureus [8]) [µg/mL] | MIC (Staphylococcus aureus [9]) [µg/mL] | ED50 (Staphylococcus aureus [10]) [mg/kg] | MIC (Staphylococcus aureus [11]) [µg/mL] | half-life [12] [h] | clearance [13] [mL/min/kg] | MIC (Klebsiella pneumoniae [14]) [µg/mL] | ED50 (Staphylococcus aureus [15]) [mg/kg] | AUC(0-inf) [16] [ng·h/mL] | MIC (Escherichia coli [17]) [µg/mL] | MIC (Enterococcus faecalis [18]) [µg/mL] | further results
CN(C)[C@@H]1C(O)=C(C(N)=O)C(=O)[C@@]2(O)C(O)=C3C(=O)c4c(cc5ccc(CN6CC(F)C6)cc5c4O)C[C@H]3C[C@@H]12 | 1 (≈ 1.81 µM) | 0.25 (≈ 0.453 µM) | 2 (≈ 3.63 µM) | 16 (≈ 29 µM) | 1.4 | 0.125 (≈ 0.227 µM) | 814 | 8 (≈ 14.5 µM) | > 32 | 0.5 (≈ 0.907 µM) | 2 (≈ 3.63 µM) | 12.2 | 0.5 (≈ 0.907 µM) | 3.35 | 4.82 | 8 (≈ 14.5 µM) | 0.36 | 3460 | 2 (≈ 3.63 µM) | 0.5 (≈ 0.907 µM) | F (Rattus norvegicus): 18%; MIC (Enterobacter cloacae): 8 µg/mL (≈ 14.5 µM)
COc1c2c(c(O)c3cc(CN4CCC4)ccc13)C(=O)C1=C(O)[C@]3(O)C(=O)C(C(N)=O)=C(O)[C@@H](N(C)C)[C@@H]3C[C@@H]1C2 | 1 (≈ 1.77 µM) | 0.0625 (≈ 0.111 µM) | 1 (≈ 1.77 µM) | 8 (≈ 14.2 µM) | 4.65 | 0.0156 (≈ 0.0277 µM) | 618 | 8 (≈ 14.2 µM) | 32 (≈ 56.8 µM) | 0.0625 (≈ 0.111 µM) | 0.5 (≈ 0.887 µM) | > 20 | 0.0625 (≈ 0.111 µM) | 5.26 | 10.2 | 1 (≈ 1.77 µM) | 0.36 | 1650 | 0.25 (≈ 0.444 µM) | 0.0625 (≈ 0.111 µM) | MIC (Staphylococcus aureus [19]): 0.0625 µg/mL (≈ 0.111 µM); MIC (Enterobacter cloacae): 1 µg/mL (≈ 1.77 µM)
CN(C)[C@@H]1C(O)=C(C(N)=O)C(=O)[C@@]2(O)C(O)=C3C(=O)c4c(O)cccc4[C@@](C)(O)[C@H]3C[C@@H]12 [TETRACYCLINE] |  |  |  |  |  |  | 583 |  |  |  |  | 8.1 |  |  |  |  | 0.35 |  |  |  | MIC (Staphylococcus aureus [19]): 0.25 µg/mL (≈ 0.563 µM)
